{
  "source": "ChEMBL document CHEMBL1155297",
  "about": "“Synthesis, antimicrobial and antioxidant activities of substituted pyrazoles, isoxazoles, pyrimidine and thioxopyrimidine derivatives” (2009)",
  "data": [
    {"system": "Proteus vulgaris", "test": "Antibacterial activity against Proteus vulgaris NCIM 2027 after 24 hrs by microdilution susceptibility method", "format": "functional", "details": "NCIM 2027, 24 h", "procedure,_shortened": "(§1)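 MIC by microdilution susceptibility; compounds in DMSO, bacterial suspensions inoculated into wells. Incubation was at 36 °C for 24 h. MIC is the lowest compound concentration showing no turbidity. Chloramphenicol served as reference antibacterial.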", "units": {"MIC": "mg/L"}, "values": [
      {"smiles": "N=C1ON=C(N)C1C(CC(=O)c1ccc(Cl)cc1)C(=O)c1ccc(Cl)cc1", "note": "(stereo not drawn)", "MIC": 200}
    ]},
    {"system": "not listed separately", "test": "Antioxidant activity assessed as nitric oxide production at 100 uM after 120 mins by Griess reagent method", "format": "functional", "details": "not given", "procedure,_shortened": "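Nitric oxide assay with Griess read-out. At intervals, 0.5 ml of incubation solution was mixed with 0.5 ml Griess reagent (1% sulfanilamide, 0.1% N-naphthylethylenediamine dihydrochloride, 2% o-phosphoric acid in water). The control received an equal amount of solvent and was handled identically.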", "units": {"inhibition": "%"}, "values": [
      {"smiles": "N=C1ON=C(N)C1C(CC(=O)c1ccc(Cl)cc1)C(=O)c1ccc(Cl)cc1", "note": "(stereo not drawn)", "inhibition": 90.3}
    ]},
    {"system": "Proteus vulgaris", "test": "Antibacterial activity against Proteus vulgaris NCIM 2027 at 200 ug/disk after 24 hrs by agar disk diffusion method", "format": "functional", "details": "NCIM 2027, 24 h, read-out: IZ", "procedure,_shortened": "(§2)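 Agar disc diffusion on nutrient agar plates pre-inoculated with each bacterium. Sterile 6 mm filter-paper discs were moistened with compound in DMSO at the stated per-disc amount. Plates were incubated at 37 °C, and the growth-inhibition zone diameter was read after 24 h. Each determination was run in triplicate, and the mean of three independent readings is reported.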", "units": {"zone of inhibition at 200 µg/disc": "mm"}, "values": [
      {"smiles": "N=C1ON=C(N)C1C(CC(=O)c1ccc(Cl)cc1)C(=O)c1ccc(Cl)cc1", "note": "(stereo not drawn)", "zone of inhibition at 200 µg/disc": 26}
    ]},
    {"system": "Staphylococcus aureus", "test": "Antibacterial activity against Staphylococcus aureus NCIM 5021 at 200 ug/disk after 24 hrs by agar disk diffusion method", "format": "functional", "details": "NCIM 5021, 24 h, read-out: IZ", "procedure,_shortened": "as §2", "units": {"zone of inhibition at 200 µg/disc": "mm"}, "values": [
      {"smiles": "N=C1ON=C(N)C1C(CC(=O)c1ccc(Cl)cc1)C(=O)c1ccc(Cl)cc1", "note": "(stereo not drawn)", "zone of inhibition at 200 µg/disc": 32}
    ]},
    {"system": "Aspergillus niger", "test": "Antifungal activity against Aspergillus niger NCIM 596 after 48 hrs by microdilution susceptibility method", "format": "functional", "details": "NCIM 596, 48 h", "procedure,_shortened": "(§3)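 Broth microdilution MIC; fungal suspensions were inoculated into wells containing compound dissolved in DMSO. Incubation was at 36 °C for 48 h. MIC was recorded as the lowest concentration with no turbidity. Ketoconazole was the reference antifungal.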", "units": {"MIC": "mg/L"}, "values": [
      {"smiles": "N=C1ON=C(N)C1C(CC(=O)c1ccc(Cl)cc1)C(=O)c1ccc(Cl)cc1", "note": "(stereo not drawn)", "MIC": 100}
    ]},
    {"system": "Curvularia lunata", "test": "Antifungal activity against Curvularia lunata NCIM 716 at 100 ug/disk after 48 hrs by agar disk diffusion method", "format": "functional", "details": "NCIM 716, 48 h, read-out: IZ", "procedure,_shortened": "(§4)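 Fungal disc diffusion on nutrient agar plates pre-inoculated with each fungus. 6 mm sterile paper discs carried the compound in DMSO at the stated amount per disc. Plates were held at 37 °C, and inhibition-zone diameter was measured after 48 h. Values are the mean of three independent triplicate readings.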", "units": {"zone of inhibition at 100 µg/disc": "mm"}, "values": [
      {"smiles": "N=C1ON=C(N)C1C(CC(=O)c1ccc(Cl)cc1)C(=O)c1ccc(Cl)cc1", "note": "(stereo not drawn)", "zone of inhibition at 100 µg/disc": 32}
    ]},
    {"system": "Aspergillus niger", "test": "Antifungal activity against Aspergillus niger NCIM 596 at 200 ug/disk after 48 hrs by agar disk diffusion method", "format": "functional", "details": "NCIM 596, 48 h, read-out: IZ", "procedure,_shortened": "as §4", "units": {"zone of inhibition at 200 µg/disc": "mm"}, "values": [
      {"smiles": "N=C1ON=C(N)C1C(CC(=O)c1ccc(Cl)cc1)C(=O)c1ccc(Cl)cc1", "note": "(stereo not drawn)", "zone of inhibition at 200 µg/disc": 28}
    ]},
    {"system": "Fusarium solani", "test": "Antifungal activity against Fusarium solani NCIM 1330 after 48 hrs by microdilution susceptibility method", "format": "functional", "details": "NCIM 1330, 48 h", "procedure,_shortened": "as §3", "units": {"MIC": "mg/L"}, "values": [
      {"smiles": "N=C1ON=C(N)C1C(CC(=O)c1ccc(Cl)cc1)C(=O)c1ccc(Cl)cc1", "note": "(stereo not drawn)", "MIC": 100}
    ]},
    {"system": "Bacillus subtilis", "test": "Antibacterial activity against Bacillus subtilis NCIM 2063 at 100 ug/disk after 24 hrs by agar disk diffusion method", "format": "functional", "details": "NCIM 2063, 24 h, read-out: IZ", "procedure,_shortened": "as §2", "units": {"zone of inhibition at 100 µg/disc": "mm"}, "values": [
      {"smiles": "N=C1ON=C(N)C1C(CC(=O)c1ccc(Cl)cc1)C(=O)c1ccc(Cl)cc1", "note": "(stereo not drawn)", "zone of inhibition at 100 µg/disc": 28}
    ]},
    {"system": "Radical scavenging activity", "test": "Antioxidant activity assessed as DPPH free radical scavenging activity at 100 uM after 20 mins", "format": "functional", "details": "not given", "procedure,_shortened": "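DPPH scavenging: compound solutions were added to DPPH in dioxane/ethanol and kept at ambient temperature for 20 min. Absorbance was read at 517 nm. The test–control difference was expressed as percent DPPH radical scavenging.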", "units": {"inhibition": "%"}, "values": [
      {"smiles": "N=C1ON=C(N)C1C(CC(=O)c1ccc(Cl)cc1)C(=O)c1ccc(Cl)cc1", "note": "(stereo not drawn)", "inhibition": 89.6}
    ]},
    {"system": "Bacillus subtilis", "test": "Antibacterial activity against Bacillus subtilis NCIM 2063 at 200 ug/disk after 24 hrs by agar disk diffusion method", "format": "functional", "details": "NCIM 2063, 24 h, read-out: IZ", "procedure,_shortened": "as §2", "units": {"zone of inhibition at 200 µg/disc": "mm"}, "values": [
      {"smiles": "N=C1ON=C(N)C1C(CC(=O)c1ccc(Cl)cc1)C(=O)c1ccc(Cl)cc1", "note": "(stereo not drawn)", "zone of inhibition at 200 µg/disc": 30}
    ]},
    {"system": "Aspergillus niger", "test": "Antifungal activity against Aspergillus niger NCIM 596 at 100 ug/disk after 48 hrs by agar disk diffusion method", "format": "functional", "details": "NCIM 596, 48 h, read-out: IZ", "procedure,_shortened": "as §4", "units": {"zone of inhibition at 100 µg/disc": "mm"}, "values": [
      {"smiles": "N=C1ON=C(N)C1C(CC(=O)c1ccc(Cl)cc1)C(=O)c1ccc(Cl)cc1", "note": "(stereo not drawn)", "zone of inhibition at 100 µg/disc": 26}
    ]},
    {"system": "Proteus vulgaris", "test": "Antibacterial activity against Proteus vulgaris NCIM 2027 at 100 ug/disk after 24 hrs by agar disk diffusion method", "format": "functional", "details": "NCIM 2027, 24 h, read-out: IZ", "procedure,_shortened": "as §2", "units": {"zone of inhibition at 100 µg/disc": "mm"}, "values": [
      {"smiles": "N=C1ON=C(N)C1C(CC(=O)c1ccc(Cl)cc1)C(=O)c1ccc(Cl)cc1", "note": "(stereo not drawn)", "zone of inhibition at 100 µg/disc": 25}
    ]},
    {"system": "Fusarium solani", "test": "Antifungal activity against Fusarium solani NCIM 1330 at 200 ug/disk after 48 hrs by agar disk diffusion method", "format": "functional", "details": "NCIM 1330, 48 h, read-out: IZ", "procedure,_shortened": "as §4", "units": {"zone of inhibition at 200 µg/disc": "mm"}, "values": [
      {"smiles": "N=C1ON=C(N)C1C(CC(=O)c1ccc(Cl)cc1)C(=O)c1ccc(Cl)cc1", "note": "(stereo not drawn)", "zone of inhibition at 200 µg/disc": 35}
    ]},
    {"system": "Klebsiella pneumoniae", "test": "Antibacterial activity against Klebsiella pneumoniae NCIM 2957 at 100 ug/disk after 24 hrs by agar disk diffusion method", "format": "functional", "details": "NCIM 2957, 24 h, read-out: IZ", "procedure,_shortened": "as §2", "units": {"zone of inhibition at 100 µg/disc": "mm"}, "values": [
      {"smiles": "N=C1ON=C(N)C1C(CC(=O)c1ccc(Cl)cc1)C(=O)c1ccc(Cl)cc1", "note": "(stereo not drawn)", "zone of inhibition at 100 µg/disc": 25}
    ]},
    {"system": "Staphylococcus aureus", "test": "Antibacterial activity against Staphylococcus aureus NCIM 5021 after 24 hrs by microdilution susceptibility method", "format": "functional", "details": "NCIM 5021, 24 h", "procedure,_shortened": "as §1", "units": {"MIC": "mg/L"}, "values": [
      {"smiles": "N=C1ON=C(N)C1C(CC(=O)c1ccc(Cl)cc1)C(=O)c1ccc(Cl)cc1", "note": "(stereo not drawn)", "MIC": 50}
    ]},
    {"system": "Curvularia lunata", "test": "Antifungal activity against Curvularia lunata NCIM 716 at 200 ug/disk after 48 hrs by agar disk diffusion method", "format": "functional", "details": "NCIM 716, 48 h, read-out: IZ", "procedure,_shortened": "as §4", "units": {"zone of inhibition at 200 µg/disc": "mm"}, "values": [
      {"smiles": "N=C1ON=C(N)C1C(CC(=O)c1ccc(Cl)cc1)C(=O)c1ccc(Cl)cc1", "note": "(stereo not drawn)", "zone of inhibition at 200 µg/disc": 34}
    ]},
    {"system": "Klebsiella pneumoniae", "test": "Antibacterial activity against Klebsiella pneumoniae NCIM 2957 after 24 hrs by microdilution susceptibility method", "format": "functional", "details": "NCIM 2957, 24 h", "procedure,_shortened": "as §1", "units": {"MIC": "mg/L"}, "values": [
      {"smiles": "N=C1ON=C(N)C1C(CC(=O)c1ccc(Cl)cc1)C(=O)c1ccc(Cl)cc1", "note": "(stereo not drawn)", "MIC": 100}
    ]},
    {"system": "Klebsiella pneumoniae", "test": "Antibacterial activity against Klebsiella pneumoniae NCIM 2957 at 200 ug/disk after 24 hrs by agar disk diffusion method", "format": "functional", "details": "NCIM 2957, 24 h, read-out: IZ", "procedure,_shortened": "as §2", "units": {"zone of inhibition at 200 µg/disc": "mm"}, "values": [
      {"smiles": "N=C1ON=C(N)C1C(CC(=O)c1ccc(Cl)cc1)C(=O)c1ccc(Cl)cc1", "note": "(stereo not drawn)", "zone of inhibition at 200 µg/disc": 27}
    ]},
    {"system": "Curvularia lunata", "test": "Antifungal activity against Curvularia lunata NCIM 716 after 48 hrs by microdilution susceptibility method", "format": "functional", "details": "NCIM 716, 48 h", "procedure,_shortened": "as §3", "units": {"MIC": "mg/L"}, "values": [
      {"smiles": "N=C1ON=C(N)C1C(CC(=O)c1ccc(Cl)cc1)C(=O)c1ccc(Cl)cc1", "note": "(stereo not drawn)", "MIC": 100}
    ]},
    {"system": "Fusarium solani", "test": "Antifungal activity against Fusarium solani NCIM 1330 at 100 ug/disk after 48 hrs by agar disk diffusion method", "format": "functional", "details": "NCIM 1330, 48 h, read-out: IZ", "procedure,_shortened": "as §4", "units": {"zone of inhibition at 100 µg/disc": "mm"}, "values": [
      {"smiles": "N=C1ON=C(N)C1C(CC(=O)c1ccc(Cl)cc1)C(=O)c1ccc(Cl)cc1", "note": "(stereo not drawn)", "zone of inhibition at 100 µg/disc": 33}
    ]},
    {"system": "Bacillus subtilis", "test": "Antibacterial activity against Bacillus subtilis NCIM 2063 after 24 hrs by microdilution susceptibility method", "format": "functional", "details": "NCIM 2063, 24 h", "procedure,_shortened": "as §1", "units": {"MIC": "mg/L"}, "values": [
      {"smiles": "N=C1ON=C(N)C1C(CC(=O)c1ccc(Cl)cc1)C(=O)c1ccc(Cl)cc1", "note": "(stereo not drawn)", "MIC": 50}
    ]},
    {"system": "Staphylococcus aureus", "test": "Antibacterial activity against Staphylococcus aureus NCIM 5021 at 100 ug/disk after 24 hrs by agar disk diffusion method", "format": "functional", "details": "NCIM 5021, 24 h, read-out: IZ", "procedure,_shortened": "as §2", "units": {"zone of inhibition at 100 µg/disc": "mm"}, "values": [
      {"smiles": "N=C1ON=C(N)C1C(CC(=O)c1ccc(Cl)cc1)C(=O)c1ccc(Cl)cc1", "note": "(stereo not drawn)", "zone of inhibition at 100 µg/disc": 29}
    ]}
  ]
}
